Source: ChEMBL document CHEMBL1145955, “Synthesis, anti-HIV activity, and molecular mechanism of drug resistance of L-2',3'-didehydro-2',3'-dideoxy-2'-fluoro-4'-thionucleosides” (J Med Chem, 2003)

Tests used:
[1] = tested on: Vero; assay: Evaluated in vitro for their potential toxic effects against Vero cells; type: functional, cell-based; conditions: Chlorocebus sabaeus
Summary of the method: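 Log-phase Vero cells were seeded at 5 × 10³ cells/well in 10-fold serial drug dilutions and incubated 3 days at 37 °C, 5% CO₂. MTT dye was added overnight, then solubilized for 5 h and read at 570 nm. IC50 was taken from median-effect concentration-response curves.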

[2] = tested on: CCRF-CEM; assay: Evaluated in vitro for their potential toxic effects human CEM cells; type: functional, cell-based
Summary of the method: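 CEM T-lymphoblastoid cells in log phase, 2.5 × 10³ cells/well, were exposed to 10-fold serial drug dilutions for 4 days at 37 °C, 5% CO₂. Viability was read by MTT (overnight dye, 5 h solubilization, 570 nm). IC50 was determined by the median-effect method.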

[3] = tested on: Human immunodeficiency virus 1; assay: (§1) In vitro anti-HIV activity was determined in PBM cells infected with HIV-1; type: functional, organism-based; conditions: Human immunodeficiency virus 1, PBMC
Summary of the method: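 PHA-stimulated (2-3 days) human PBM cells from healthy seronegative donors, infected in bulk for 1 h with HIV-1 LAI (100 TCID50/1 × 10⁷ cells in flasks or 200 TCID50/6 × 10⁵ cells/well). Infected cells went onto 10-fold serial compound dilutions in RPMI-1640 with 16% FBS, DEAE-dextran and IL-2, 5 days at 37 °C. Virion-pelleted supernatant RT activity was measured by poly(rA)·oligo(dT)/³H-TTP incorporation (37 °C, 2 h). EC50/EC90 came from median-effect curves.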

[4] = Evaluated in vitro for their potential toxic effects on uninfected PHA-stimulated human PBM cells; type: functional, cell-based
Summary of the method: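 Uninfected PHA-stimulated PBM cells from healthy seronegative donors (Ficoll-Hypaque) were plated at 5 × 10⁴ cells/well with 10-fold serial drug dilutions for 5 days at 37 °C, 5% CO₂. The MTT readout was taken at 570 nm after overnight dye and 5 h solubilization. IC50 came from median-effect curves.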

[5] = as §1; conditions: Homo sapiens, PBMC
[6] = tested on: Human immunodeficiency virus 1; assay: Antiviral activity was determined against lamivudine-resistant mutant M184V strain; type: functional
Summary of the method: (§2)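 Molecular clones HIV-1 xxBru (wild type) and HIV-1 M184Vpitt infected PHA-stimulated human PBM cells in bulk for 1 h. Cells were cultured with 10-fold serial compound dilutions, 5 days, 37 °C, 5% CO2. Read-out was supernatant RT activity with ³H-TTP incorporation. EC50 and EC90 were taken from concentration-response curves by the median effect method. Fold increase = EC90(M184V)/EC90(xxBru).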

[7] = tested on: Vero (Chlorocebus sabaeus); assay: Evaluated in vitro for their potential toxic effects against Vero cells
[8] = Fold increase was determined from the ratio of EC90 (HIV-1M184V) / EC90 (HIV-1xxBRU); type: functional; summary of the method: as §2
[9] = tested on: Human immunodeficiency virus 1; assay: Antiviral activity was determined against WT (HIV-1xxBRU); type: functional
Summary of the method: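 Molecular infectious clone HIV-1 xxBru was used to infect PHA-stimulated human PBM cells in bulk for 1 h (100 TCID50/1 × 10⁷ cells or 200 TCID50/6 × 10⁵ cells/well). Cells were cultured 5 days at 37 °C with 10-fold serial compound dilutions. Readout was supernatant RT activity, with ³H-TTP incorporation on poly(rA)·oligo(dT). EC50 was derived by the median-effect method.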

SMILES	EC50 [3] [µM]	IC50 [1] [µM]	IC50 [2] [µM]	IC50 [4] [µM]	EC50 [5] [µM]	EC90 [6] [µM]	IC50 [7] [µM]	FI [8]	EC90 [9] [µM]
Nc1nc(O)c2ncn([C@H]3S[C@@H](CO)C=C3F)c2n1	43.5	66.4	41.5	> 100	–	–	–	–	–
O=c1ccn([C@H]2S[C@@H](CO)C=C2F)c(=O)[nH]1	> 100	> 100	> 100	> 100	–	–	–	–	–
Cc1cn([C@H]2C[C@H](N=[N+]=[N-])[C@@H](CO)O2)c(=O)[nH]c1=O [ZIDOVUDINE]	–	14.3	29	> 100	0.004	–	–	–	–
Nc1ccn([C@H]2S[C@@H](CO)C=C2F)c(=O)n1	0.12	–	> 100	> 100	–	> 100	> 100	> 100	1.4
Cc1cn([C@H]2S[C@@H](CO)C=C2F)c(=O)[nH]c1=O	> 100	> 100	> 100	> 100	–	–	–	–	–

The next lines start with results.

EC50 [3] [µM]	SMILES	IC50 [1] [µM]	IC50 [2] [µM]	IC50 [4] [µM]	EC50 [5] [µM]	EC90 [6] [µM]	IC50 [7] [µM]	FI [8]	EC90 [9] [µM]
15.5	OC[C@H]1C=C(F)[C@@H](n2cnc3c(O)ncnc32)S1	> 100	> 100	> 100	–	–	–	–	–
1.7	Nc1ncnc2c1ncn2[C@H]1S[C@@H](CO)C=C1F	> 100	> 100	> 100	–	–	–	–	–
0.15	Nc1nc(=O)n([C@H]2S[C@@H](CO)C=C2F)cc1F	> 100	> 100	> 100	–	–	–	–	–
